Screening results as filed in PubChem.
Hits are enriched below; roughly 3.9% of the tested compounds scored in any of these assays.
Gli-Sufu antag – Gli-Sufu pathway antagonists, primary screen, luciferase luminescence, Sufu-KO-LIGHT cells, uHTS | Sufu-KO-LIGHT fibroblasts, Gli luciferase reporter luminescence | actives 0.74% (n = 340,000) | inhibition, % at 5 µM;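 active means inhibition above about 55%, limit read from the data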;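 further: 0% = DMSO-treated cells and 100% = wells with medium but no cells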
Jurkat NFkB inh – inhibitors of induced NF-kB luciferase reporter, primary screen, TCR NF-kB activation inhibitor project, cell-based, luminescence, uHTS. inhibition, % at 4 µM. Jurkat, PMA/ionomycin-induced NF-kB luciferase reporter. actives 0.53% (n = 330,000); in the data active means inhibition above about 50%
XBP1 UPR activ – activators of adaptive XBP1 UPR arm, primary screen, cell-based, CHO-XBP1 luciferase reporter, luminescence, uHTS | IRE1-XBP1 UPR activation; percent of tunicamycin response, DMSO as zero | activation, % at 20 µM | actives 0.33% (n = 330,000) | AID 463104, 2010;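 active means versus positive control, 20 µM dose yields 30% or more activation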;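 further: 100% = tunicamycin at 10 µg/mL and 0% = DMSO only wells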
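Material: IRE1-XBP1 luciferase reporter CHO line / Quantity: one thousand reporter cells per well / Buffer or medium: F12 with 10% serum / Compound: 20 µM single concentration, DMSO 1% / Times: 6 h treatment, 37 °C / Detection: Steady-Glo luciferase glow luminescence, 10 min after reagent addition / Benchmarks: tunicamycin high, DMSO low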
CHOP inhibitor – inhibitors of CHOP promoter induction, primary screen, cell-based, unfolded protein response, luciferase reporter; inhibition, % at 10 µM; actives 3.8% (n = 220,000); CHO-K1 CHOP-promoter luciferase, tunicamycin-induced, 15-18 h;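 active means compounds that reduced the stress-induced luciferase reporter signal by more than about 70% of percent inhibition, limit read from the data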;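 further: 0% = tunicamycin plus vehicle and 100% = wells without tunicamycin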
UPR CHOP act – activators of apoptotic CHOP UPR arm, primary screen, cell-based, CHO-CHOP luciferase reporter, luminescence, uHTS. UPR activation; percent of tunicamycin response over DMSO baseline. activation, % at 10 µM. actives 0.34% (n = 330,000);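 active means at 10 µM dose, activation of 40% or more, normalized to positive control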;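 further: 100% = tunicamycin at 10 µg/mL and 0% = DMSO alone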
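Material: CHO-CHOP cells, stable luciferase reporter of PERK-eIF2a-CHOP signalling; quantity: 500 reporter cells seeded per well; buffer or medium: F12 medium containing 10% fetal bovine serum; compound: one dose, 10 µM in 0.5% DMSO; incubation: 6 h compound treatment, 37 °C; measured by: Steady-Glo luciferase luminescence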
697 NFkB inh – inhibitors of PMA/ionomycin-induced NF-kB reporter, 697 cells, primary screen, B-cell NF-kB inhibitor project, cell-based, luminescence, uHTS | 697 B-cell NF-kB luciferase reporter, 16 h | inhibition, % at 4 µM | actives 0.33% (n = 330,000); in the data active means inhibition above about 35%
697 NFkB conf – PMA/ionomycin-induced NF-kB reporter inhibitors, 697 retest, confirmation, B-cell NF-kB inhibitor project, cell-based, luminescence, single concentration; shares compounds with 697 NFkB inh; 697 B-cell NF-kB luciferase, 16 h; inhibition, % at 4 µM; actives 35% (n = 2,000); AID 449746, 2010; in the data active means inhibition mostly above about 28%, no sharp cut-off; inactive means mostly below about 22%
Starred values were filed as active, the others as inactive; i = inactive; . = not tested or not shown.

SMILES	Gli-Sufu antag	Jurkat NFkB inh	XBP1 UPR activ	CHOP inhibitor	UPR CHOP act	697 NFkB inh	697 NFkB conf
CC(C)c1ccc(C(C)NCCS(=O)(=O)c2ccc(Cl)cc2)cc1 (stereo not drawn)	11	-14	-7	.	-4	2	.
COc1ccc(S(=O)(=O)N2CCOCC2)cc1NC(=O)COC(=O)C1CC1C (stereo not drawn)	6	7	1	.	0	19	.
COc1ccc2oc(-c3ccc(C)c(NC(=O)CSc4ccc(Cl)cc4)c3)nc2c1	-29	-58	2	3	3	-120	.
CCCN(C(=O)c1ccc(OCC(C)C)cc1)c1c(N)n(Cc2ccccc2)c(=O)[nH]c1=O	-6	-17	4	.	-2	-13	.
CN(C)c1ccc(NC(=O)CSc2nc3ccccc3c(=O)n2C2CCCCC2)cc1	1	-46	-2	32	2	-65	.
CCC(=O)Nc1cc(ON=C(C)C)cc([N+](=O)[O-])c1	2	.	.	10	.	.	.
O=C(Nc1ccc(F)cc1)C1CCC(CNc2c(N3CCCCC3)c(=O)c2=O)CC1 (stereo not drawn)	6	-1	-2	-12	0	38*	16
COc1ccc(NS(=O)(=O)c2ccc(N3CCCCC3)c(NC(=O)C(C)NC(N)=O)c2)cc1 (stereo not drawn)	9	-5	-4	.	2	-17	.
CSc1ccc(CN(C)CC(=O)Nc2ccccc2Br)cc1	5	-9	-3	57	2	0	.
COc1ccc2nc(NC(=O)c3ccco3)sc2c1	-76	-27	-11	.	-3	-256	-320
NC1=NC[C@@H](Cc2ccc(O)cc2)N1CCc1cc(C(F)(F)F)cc(C(F)(F)F)c1	-3	12	1	-2	0	0	.
O=C(CCn1nc(-c2ccc(Cl)cc2)ccc1=O)N1CCN(c2ccc(F)cc2)CC1	6	-17	-2	.	-1	-3	.
COc1ccc(-c2cccc(-c3cc(=O)oc4cc(OC)cc(OC)c34)c2)cc1	40	.	26	.	1	-337	-112
CCc1ccc2nc(Nc3nc(COC)cc(=O)[nH]3)nc(C)c2c1	-2	9	8	16	0	42*	38*
COc1ccc2nc(NC(=O)Nc3ccccc3OC)sc2c1	-128	-78	7	.	5	-296	-365
CCCOc1ccc(NC(=O)C(=O)NCCCn2ccnc2)cc1	4	11	-2	17	1	56*	53*
CC(=O)Nc1ccc(S(=O)(=O)N(C)CC(=O)OCC(=O)N(C)C2CCS(=O)(=O)C2)cc1 (stereo not drawn)	-8	-8	1	.	-1	0	.
CCC(NC(=O)CCc1c(C)c2cc3c4c(oc3cc2oc1=O)CCCC4)C(=O)O (stereo not drawn)	16	14	-10	.	-4	49*	19
Cc1ccc(-n2ncc(C(=O)Nc3cc(Cl)ccc3C)c2C2CCNCC2)cc1C	37	9	-1	28	-1	-15	.
CCc1ccc2oc(C(=O)NCCc3ccc(S(N)(=O)=O)cc3)cc(=O)c2c1	32	-3	-3	.	-1	20	.
O=C(/C=C/Nc1ccc(Br)cc1F)c1ccco1	-158	-65	-8	59	-6	-289	-20
CC(=O)Nc1ccc(S(=O)(=O)Nc2c(C)n(C)n(-c3ccccc3)c2=O)cc1	3	2	-1	9	0	10	.
Nc1nc(Nc2ccccc2)nc2c1ncn2[C@@H]1O[C@H](CO)[C@H](O)C1O (stereo partly drawn)	.	.	.	-4	.	.	.
CCOc1ncccc1C(=O)OCc1cccc([N+](=O)[O-])c1	28	-23	2	14	3	5	.
O=C(CSc1nnc(NC2CCCCC2)s1)N1CCOCC1	-3	-6	2	.	-1	0	.
SMILES	Gli-Sufu antag	Jurkat NFkB inh	XBP1 UPR activ	CHOP inhibitor	UPR CHOP act	697 NFkB inh	697 NFkB conf
O=C(NNC(=O)C12CC3CC(CC(C3)C1)C2)c1cccc(O)c1	10	7	0	.	2	44*	45*
Cc1cccc(N2CCN(S(=O)(=O)c3ccc(Cl)nc3)CC2C)c1 (stereo not drawn)	-8	1	-2	.	0	23	.
O=S(=O)(NCc1nnc2ccccn12)c1ccc(F)cc1	18	9	0	.	1	26	.
CCC(C)NC(=O)c1ccc(-n2c(=S)[nH]c3ccccc3c2=O)cc1 (stereo not drawn)	-1	14	-1	2	1	41*	1
Fc1cccc(C2NN=C(c3ccccc3)S2)c1 (stereo not drawn)	-122	-140	-3	-29	-3	-300	-218
COc1cc(C2/C(=C(\O)c3ccc4c(c3)CC(C)O4)C(=O)C(=O)N2CCN2CCOCC2)cc(OC)c1OC (stereo not drawn)	-11	10	0	.	2	12	.
COc1ccc(NC(=O)c2ccc(NC(=O)c3cccs3)cc2)cc1	-4	-19	7	.	1	6	.
CC(C)NC(=O)N(C)C[C@H]1Oc2c(NC(=O)Nc3ccccc3)cccc2C(=O)N([C@H](C)CO)C[C@@H]1C	7	7	1	.	0	-11	.
COc1ccc(N2CCN(C(=O)c3cc4c(-c5cccc(OC)c5)nn(C)c4s3)CC2)cc1	2	15	-2	21	3	15	.
CCC(C)c1ccc(-c2cc(C(=O)OCC(=O)Nc3cc(C)on3)c3ccccc3n2)cc1 (stereo not drawn)	1	-54	-8	85*	1	i	-486
O=C(COC(=O)C1CCC1)Nc1ccc(Cl)cn1	6	-12	-2	.	0	-6	.
COc1ccc(NC(=O)[C@@H]2CC=C[C@@H]3CCN(C4CCCCC4)C(=O)[C@@H]32)cc1	-7	5	-3	.	-2	36*	18
COc1ccc(Nc2nc(NCC3CCCO3)c3ccccc3n2)c(OC)c1 (stereo not drawn)	41	-4	-2	26	-2	-24	.
COc1ccc(/C=C2\SC(=N)N(c3nccs3)C2=O)cc1OC	-7	-9	7	-105	6	-2	.
Cc1c(NC(=O)CSc2nnc3c4ccccc4n(CCc4ccccc4)c3n2)c(=O)n(-c2ccccc2)n1C	1	-32	-6	8	-4	i	i
CCNc1nc(C)c2cc(Br)c(=O)n(CC)c2n1	6	26	6	27	-4	41*	40*
CCOc1ccc(-c2nnc(SCC(=O)Nc3cc(C)on3)o2)cc1	14	-17	-3	77*	-5	35	41*
